Activity calls are given as the source filed them.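 Rule for the calls: active = fitted dose curve showing toxicity with half-maximal concentration at most ten times the top tested dose; inconclusive = flat curve with 30 to 70% toxicity, or poor fit; inactive = the rest.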

The nature of this assay: cytotoxicity in NIH-3T3 mammalian cells, dose response, cytotoxicity control for antifungal drug resistance project, cell-based, fluconazole, powder samples, set 7 (AID 504525). Particulars: NIH-3T3 viability with fluconazole, Alamar Blue, 48 h; series mostly up to 26 µM. The method, boiled down:
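Assay system: NIH 3T3 fibroblasts; Amount: 6,000 cells/well; Buffer or medium: Optimem growth medium with 2.5% fetal bovine serum; Reagent: fluconazole co-treatment at 8 µg/mL final; Doses: test compound dose series, top final amount 26 µM; Times: 48 h compound exposure at 37 °C; Technique: Alamar Blue fluorescence, Ex 544/Em 590 nm.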
On the technique in general: Alamar Blue is a resazurin reagent that responds to reducing activity.
With `COC(=O)n1nc(-c2ccccc2)c2ccccc21`, the result was inactive.

Regarding `COC(=O)Cn1nc(-c2cccc(OC)c2)c2ccccc21`, the compound was classed as inactive.

As for `COC(=O)Cn1nc(-c2cnco2)c2ccccc21`, the compound was classed as inactive.

As for `CN1CCN(C(=O)Cn2c3ccccc3c3nc4n(c(=O)c32)CCS4)CC1`, the compound was called inactive.

With `COC(=O)Cn1c2ccc(F)cc2c2nc3n(c(=O)c21)CCS3`, the compound was classed as inactive.

As for `O=C(O)Cn1c2ccc(F)cc2c2nc3n(c(=O)c21)CCS3`, the result was inactive.

Regarding `COC(=O)Cn1nc(-c2cccnc2)c2ccccc21`, the result was inactive.

For `COC(=O)Cn1nc(C(C)(C)C)c2ccccc21`, the result was inactive.

With `COC(=O)Cn1nc(-c2cscn2)c2ccccc21`, the call was inactive.

As to `COC(=O)Cn1nc(-c2ccccc2)c2cccnc21`, the call was inactive.

Turning to `O=C(Cn1c2ccc(F)cc2c2nc3n(c(=O)c21)CCS3)N1CCC(F)(F)CC1`, the call was inactive.

Take `O=C(Cn1c2ccccc2c2nc3n(c(=O)c21)CCS3)N1CCC(F)(F)CC1`: the call was inactive.

Take `CC1(O)CN(C(=O)Cn2c3ccccc3c3nc4n(c(=O)c32)CCS4)C1`: the compound was called inactive.

For the compound `O=C(Cn1c2ccc(F)cc2c2nc3n(c(=O)c21)CCS3)N1CCC(F)(F)C1`, the call was inactive.

For `COC(=O)Cn1nc(-c2cccc(F)c2)c2ccccc21`, the result was inactive.

In the case of `O=C(Cn1c2ccccc2c2nc3n(c(=O)c21)CCS3)N1CC=CC1`, the compound was called inactive.

In the case of `COC(=O)Cn1nc(C2CCCCC2)c2ccccc21`, the compound was called inactive.

`O=C(O)Cn1c2ccccc2c2nc3n(c(=O)c21)CCS3`: the outcome was inactive.

For `O=C(Cn1c2ccccc2c2nc3n(c(=O)c21)CCS3)N1CCC(F)(F)C1`, the compound was called inactive.

As for `COC(=O)Cn1nc(-c2cccc(C)c2)c2ccccc21`, the compound was called inactive.

Consider `c1ccc(-c2nn(Cc3nnco3)c3ccccc23)cc1`, for which the result was inactive.

With `CCc1nn(CC(=O)OC)c2ccccc12`, the call was inactive.

Take `CC1CCN(CCn2c3ccccc3c3nc4n(c(=O)c32)CCS4)CC1`: the compound was called inactive.

For `COC(=O)Cn1nc(C2CC2)c2ccccc21`, the result was inactive.

With `O=C(Cn1c2ccc(F)cc2c2nc3n(c(=O)c21)CCS3)N1CC=CC1`, the outcome was inactive.

These data come from PubChem BioAssay AID504525 (Broad Institute, 2011).
